Each block holds one molecule with its values, some of them ahead of it. Active and inactive are the calls of the source. No cut-off for these calls is given here.
Assays:
[1] = species on record: Cavia porcellus; assay: Percent inhibition of the LTE4- induced contraction of guinea pig tracheal spirals at the concentration of 3.3 uM; assay type: functional; conditions: Trachea
Procedure, shortened: (§1)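 Guinea pig trachea cut into spiral strips, each trachea split into paired sections. Tissue bath at 37 °C in modified Krebs buffer gassed with 95% O2/5% CO2, 2 g resting tension, 60 min stabilization. After reproducible responses to 10 nM LTE4, compound was added for 10 min, then LTE4 challenge repeated. Percent inhibition is the 2nd vs 3rd response, adjusted by subtracting the vehicle-treated paired section. Paired t test, p < 0.05.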

[2] = species on record: Cavia porcellus; assay: Percent inhibition of the LTE4- induced contraction of guinea pig tracheal spirals at concentration of 10 uM; Not significant; assay type: functional; conditions: Trachea; procedure, shortened: as §1
[3] = test system: Cysteinyl leukotriene receptor (Cavia porcellus); assay: Inhibition of the LTE4- induced contraction of guinea pig tracheal spirals at 10 uM.; conditions: Trachea
[4] = test system: Cysteinyl leukotriene receptor (Cavia porcellus); assay: Inhibition of the LTE4- induced contraction of guinea pig tracheal spirals at 10 uM; Not significant.; conditions: Trachea
[5] = species on record: Cavia porcellus; assay: Percent inhibition of the LTE4- induced contraction of guinea pig tracheal spirals at the concentration of 5 uM; assay type: functional; conditions: Trachea; procedure, shortened: as §1
[6] = species on record: Cavia porcellus; assay: Percent inhibition of the LTE4- induced contraction of guinea pig tracheal spirals at the concentration of 0.33 uM; assay type: functional; conditions: Trachea; procedure, shortened: as §1
[7] = species on record: Cavia porcellus; assay: (§2) Percent inhibition of the BaCl2 - induced contraction of guinea pig tracheal spirals at concentration of 100 uM; Not significant; assay type: functional; conditions: Trachea
Procedure, shortened: (§3)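 Guinea pig tracheal strips contracted with barium chloride. Compound was tested at 100 µM, and the read-out is percent inhibition of the BaCl2-induced contraction.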

[8] = species on record: Cavia porcellus; assay: Percent inhibition of the LTE4- induced contraction of guinea pig tracheal spirals at the concentration of 1.0 uM; assay type: functional; conditions: Trachea; procedure, shortened: as §1
[9] = species on record: Cavia porcellus; assay: Percent inhibition of the LTE4- induced contraction of guinea pig tracheal spirals at the concentration of 5 uM; Not significant; assay type: functional; conditions: Trachea; procedure, shortened: as §1
[10] = species on record: Cavia porcellus; assay: Percent inhibition of the LTE4- induced contraction of guinea pig tracheal spirals at the concentration of 1 uM; assay type: functional; conditions: Trachea; procedure, shortened: as §1
[11] = Selectivity ratio of the compound; assay type: functional
[12] = pKB value of the compound
Procedure, shortened: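 Guinea pig tracheal strips at 37 °C in Krebs buffer. Cumulative LTE4 concentration-response curves were built in log increments, with responses expressed as % of the maximum to 30 µM carbachol. Antagonist was incubated 30 min before the curve, with vehicle on paired controls. EC50 came from linear regression. KB = [antagonist]/(dose ratio − 1) by the Furchgott method. One curve per tissue.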

[13] = species on record: Cavia porcellus; assay: Percent inhibition of the LTE4- induced contraction of guinea pig tracheal spirals at the concentration of 0.1 uM; assay type: functional; conditions: Trachea; procedure, shortened: as §1
[14] = species on record: Cavia porcellus; assay: Percent inhibition of the LTE4- induced contraction of guinea pig tracheal spirals at the concentration of 1.0 uM; Not significant; assay type: functional; conditions: Trachea; procedure, shortened: as §1
[15] = species on record: Cavia porcellus; assay: as §2; assay type: functional, organism-based; conditions: Trachea; procedure, shortened: as §3

SMILES: COc1cc(C(=O)O)ccc1Cn1ccc2ccc(NC(=O)C(OC)c3ccccc3)cc21 (configuration not stated)
inhibition at 3.3 µM [1]: 52%

SMILES: CCCCCC(=O)Nc1cccc2cnn(Cc3ccc(C(=O)O)cc3OC)c12
inhibition [2]: inactive

inhibition [3]: 47%
SMILES: C#CCCC(=O)Nc1ccc2ccn(Cc3ccc(C(=O)O)cc3OC)c2c1

inhibition [3]: 34%
SMILES: CCCCC(C(=O)Nc1ccc2ccn(Cc3ccc(C(=O)O)cc3OC)c2c1)c1ccccc1 (configuration not stated)

inhibition [4]: inactive
SMILES: CCCCCCCCCC(=O)Nc1ccc2ccn(Cc3ccc(C(=O)O)cc3OC)c2c1

SMILES: COc1cc(C(=O)O)ccc1Cn1ccc2ccc(NC(=O)C(C)c3ccccc3)cc21 (configuration not stated)
inhibition at 3.3 µM [1]: 59%

SMILES: COc1cc(C(=O)O)ccc1Cn1ccc2ccc(NC(=O)NC3CCCCC3)cc21
inhibition at 3.3 µM [1]: 34%

SMILES: COc1cc(C(=O)O)ccc1Cn1ccc2ccc(NC(=O)Cc3ccccc3)cc21
inhibition at 5 µM [5]: 71%

SMILES: CCCCCCNC(=O)Nc1ccc2ccn(Cc3ccc(C(=O)O)cc3OC)c2c1
inhibition at 3.3 µM [1]: 51%

SMILES: CCC(C(=O)Nc1ccc2cnn(Cc3ccc(C(=O)O)cc3OC)c2c1)c1ccccc1 (configuration not stated)
inhibition at 0.33 µM [6]: 30%
inhibition [7]: inactive

inhibition [4]: inactive
SMILES: COc1cc(C(=O)O)ccc1Cn1ccc2ccc(NS(=O)(=O)Cc3ccccc3)cc21

inhibition [3]: 14%
SMILES: COc1cc(C(=O)O)ccc1Cn1ccc2ccc(NC(=O)c3ccccc3)cc21

SMILES: COc1cc(C(=O)O)ccc1Cn1ccc2ccc(NC(=O)OC3CC=CCC3)cc21 (configuration not stated)
inhibition at 1 µM [8]: 47%

SMILES: CCC(C(=O)Nc1ccc2ccn(Cc3ccc(C(=O)O)cc3OC)c2c1)C1CCCCC1 (configuration not stated)
inhibition at 0.33 µM [6]: 18%

inhibition [3]: 62%
SMILES: CCCCCC(=O)Nc1ccc2cnn(Cc3ccc(C(=O)O)cc3)c2c1

SMILES: CCCCCCCCCCCC(=O)Nc1ccc2ccn(Cc3ccc(C(=O)O)cc3OC)c2c1
inhibition [9]: inactive

SMILES: COc1cc(C(=O)O)ccc1Cn1ccc2ccc(NC(=O)C(C)(C)c3ccccc3)cc21
inhibition at 3.3 µM [1]: 23%

SMILES: COc1cc(C(=O)O)ccc1Cn1ccc2ccc(NC(=O)C(c3ccccc3)c3ccccc3)cc21
inhibition at 3.3 µM [1]: 38%

inhibition [3]: 13%
SMILES: CCCCCC(=O)Nc1ccc2nn(Cc3ccccc3C(=O)O)cc2c1

inhibition [4]: inactive
SMILES: COc1cc(C(=O)O)ccc1Cn1ccc2ccc(NC(=O)CCCCCNC(C)=O)cc21

SMILES: COc1cc(C(=O)O)ccc1Cn1ccc2ccc(NC(=O)CC3CCCCC3)cc21
inhibition at 0.33 µM [6]: 53%

pKB [12]: 6.4
SMILES: CCCc1c(OCc2ccc(C(=O)O)cc2OC)ccc(C(C)=O)c1O
inhibition at 1 µM [10]: 38%
Selectivity ratio [11]: 50

SMILES: CCC(CC)OC(=O)Nc1ccc2ccn(Cc3ccc(C(=O)O)cc3OC)c2c1
inhibition at 0.33 µM [6]: 31%

SMILES: COc1cc(C(=O)O)ccc1Cn1ncc2ccc(NC(=O)CC3CCCC3)cc21
inhibition at 0.1 µM [13]: 83%

SMILES: CCCCCCOC(=O)Nc1ccc2ccn(Cc3ccc(C(=O)O)cc3OC)c2c1
inhibition at 1 µM [8]: 30%

inhibition [4]: inactive
SMILES: COc1cc(C(=O)O)ccc1Cn1ccc2ccc(NC(=O)Cc3ccc4ccccc4c3)cc21

SMILES: COc1cc(C(=O)O)ccc1Cn1ccc2ccc(NC(=O)OC3CCC3)cc21
inhibition at 0.1 µM [13]: 27%

SMILES: CCCC(=O)Nc1ccc2ccn(Cc3ccc(C(=O)O)cc3OC)c2c1
inhibition at 5 µM [5]: 42%

inhibition [3]: 57%
SMILES: COc1cc(C(=O)O)ccc1Cn1ccc2ccc(NC(=O)NCc3ccccc3)cc21

inhibition [4]: inactive
SMILES: CCCCN(C)C(=O)Nc1ccc2ccn(Cc3ccc(C(=O)O)cc3OC)c2c1

SMILES: COc1cc(C(=O)O)ccc1Cn1ccc2ccc(NC(=O)OC3CCCCC3)cc21
inhibition [14]: inactive

inhibition [4]: inactive
SMILES: CCCCCC(=O)Nc1ccc2c(cnn2Cc2ccc(C(=O)O)cc2)c1

inhibition [3]: 52%
SMILES: CCCCCCNc1ccc2ccn(Cc3ccc(C(=O)O)cc3OC)c2c1

inhibition [3]: 40%
SMILES: COc1cc(C(=O)O)ccc1Cn1ccc2ccc(NC(=O)C(F)(F)C(F)(F)C(F)(F)F)cc21

SMILES: CCC(C(=O)Nc1ccc2ccn(Cc3ccc(C(=O)O)cc3OC)c2c1)c1ccccc1 (configuration not stated)
inhibition at 1 µM [10]: 65%

inhibition [4]: inactive
SMILES: CCCCCC(=O)Nc1ccc2cn(Cc3ccc(C(=O)O)cc3)nc2c1

inhibition [3]: 73%
SMILES: COc1cc(C(=O)O)ccc1Cn1ccc2ccc(NC(=O)CCCc3ccccc3)cc21

SMILES: CCCCC(CC)C(=O)Nc1ccc2cnn(Cc3ccc(C(=O)O)cc3OC)c2c1 (configuration not stated)
inhibition [15]: inactive
inhibition at 0.33 µM [6]: 56%
